Legend:
[1] = test system: NoV VA387 P dimer; experiment: Direct ESI-MS assay, NoV VA387 P dimer; design: species or system human NoV VA387 (GII.4); conditions: intrinsic (per binding site) association constant; aqueous ammonium acetate (200 mM), pH 7, 25 °C
Procedure, shortened: (§1)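 Recombinant P dimer, buffer-exchanged into ammonium acetate and quantified by UV, was mixed (e.g., 12 μM) with ganglioside oligosaccharide (e.g., 80 μM) and reference protein (4 μM). Nanoelectrospray in negative ion mode used capillary −0.8 kV, cone 60 V and source 60 °C. Runs covered ≥4 initial ligand concentrations in triplicate. Ka,int came from bound/free abundance ratios, corrected for nonspecific binding, with two equivalent sites.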

[2] = test system: NoV VA115 P dimer; experiment: Direct ESI-MS assay, NoV VA115 P dimer; design: species or system human NoV VA115 (GI.3); conditions: intrinsic (per binding site) association constant; aqueous ammonium acetate (200 mM), pH 7, 25 °C
Procedure, shortened: as §1

[3] = target: T1, P dimer VA115 (Human calicivirus NLV/VA98115/1998, UniProt Q91H12); experiment: Direct ESI-MS assay; assay type: binding; conditions: n = 3
T1 sequence (Q91H12 227-545): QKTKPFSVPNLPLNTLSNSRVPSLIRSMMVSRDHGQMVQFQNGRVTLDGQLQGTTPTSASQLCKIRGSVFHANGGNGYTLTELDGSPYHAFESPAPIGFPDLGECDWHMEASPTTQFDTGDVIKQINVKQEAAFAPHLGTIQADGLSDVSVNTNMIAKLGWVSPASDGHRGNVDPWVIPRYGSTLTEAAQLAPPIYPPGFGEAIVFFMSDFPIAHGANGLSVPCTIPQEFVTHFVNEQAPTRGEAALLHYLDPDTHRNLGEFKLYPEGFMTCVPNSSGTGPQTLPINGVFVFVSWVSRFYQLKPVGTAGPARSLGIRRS
Procedure, shortened: (§2)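 Recombinant P dimer (P domain residues 222–539, made in E. coli via a GST fusion system) was titrated with at least four initial oligosaccharide concentrations, in triplicate. Example mix: 12 μM dimer, 80 μM ligand, 4 μM reference protein. Bound/free abundance ratios were taken as solution ratios after nonspecific-binding correction. Ka,int was fitted assuming two independent, equivalent sites.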

[4] = target: P dimer VA387 (Human calicivirus NLV/VA98387/1998, UniProt Q913Z3); experiment: Direct ESI-MS assay; assay type: binding; conditions: n = 3
Procedure, shortened: as §2

Chain of P dimer VA387 (Q913Z3 222-539): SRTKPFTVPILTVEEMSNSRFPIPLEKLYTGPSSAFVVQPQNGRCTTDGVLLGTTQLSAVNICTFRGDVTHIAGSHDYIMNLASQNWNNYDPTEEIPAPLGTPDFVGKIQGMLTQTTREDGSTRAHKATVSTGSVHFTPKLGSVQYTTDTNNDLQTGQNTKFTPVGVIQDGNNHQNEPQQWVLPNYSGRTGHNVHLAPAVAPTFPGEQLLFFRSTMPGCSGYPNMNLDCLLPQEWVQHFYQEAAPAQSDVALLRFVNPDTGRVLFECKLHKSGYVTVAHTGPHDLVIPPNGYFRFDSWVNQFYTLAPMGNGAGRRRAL

SMILES	Ka,int P dimer VA387 [1]	Ka,int P dimer VA115 [2] [M^–1]	Kd [3] [µM]	Kd [4] [µM]	Ka,int [3] [M⁻¹]
CC(=O)N[C@H]1[C@H](O[C@@H]2[C@H](O[C@]3(C(=O)O)C[C@H](O)[C@@H](NC(C)=O)[C@H]([C@H](O)[C@@H](CO)O[C@]4(C(=O)O)C[C@H](O)[C@@H](NC(C)=O)[C@H]([C@H](O)[C@@H](CO)O[C@]5(C(=O)O)C[C@H](O)[C@@H](NC(C)=O)[C@H]([C@H](O)[C@H](O)CO)O5)O4)O3)[C@@H](O)[C@H](O[C@H]3[C@H](O)[C@@H](O)C(O)O[C@@H]3CO)O[C@@H]2CO)O[C@H](CO)[C@H](O)[C@@H]1O[C@@H]1O[C@H](CO)[C@H](O)[C@H](O)[C@H]1O (stereo partly drawn) [GT1c]	<100 M^–1	260 ± 110	–	–	–
CC(=O)NC1C(O)CC(OC2C(O)C(OC3C(CO)OC(O)C(O)C3O)OC(CO)C2OC2OC(CO)C(O)C(OC3OC(CO)C(O)C(O)C3OC3OC(C)C(O)C(O)C3O)C2NC(C)=O)(C(=O)O)OC1C(O)C(O)CO (stereo not drawn) [fucosyl-GM1]	460 ± 150 M^–1	600 ± 130	–	–	–
CC(=O)N[C@H]1[C@H](O[C@@H]2[C@H](O[C@]3(C(=O)O)C[C@H](O)[C@@H](NC(C)=O)[C@H]([C@H](O)[C@@H](CO)O[C@]4(C(=O)O)C[C@H](O)[C@@H](NC(C)=O)[C@H]([C@H](O)[C@H](O)CO)O4)O3)[C@@H](O)[C@H](O[C@H]3[C@H](O)[C@@H](O)C(O)O[C@@H]3CO)O[C@@H]2CO)O[C@H](CO)[C@H](O)[C@@H]1O[C@@H]1O[C@H](CO)[C@H](O)[C@H](O)[C@H]1O (stereo partly drawn) [GD1b, GD1b ganglioside oligosaccharide (Galb1-3GalNAcb1-4(Neu5Aca2-8Neu5Aca2-3)Galb1-4Glc)]	–	–	2940	–	–
CC(=O)NC1C(OC2C(CO)OC(OC3C(CO)OC(O)C(O)C3O)C(O)C2OC2(C(=O)O)CC(O)C(NC(C)=O)C(C(O)C(CO)OC3(C(=O)O)CC(O)C(NC(C)=O)C(C(O)C(CO)OC4(C(=O)O)CC(O)C(NC(C)=O)C(C(O)C(O)CO)O4)O3)O2)OC(CO)C(O)C1O (stereo not drawn) [GT2]	<100 M^–1	230 ± 50	–	–	–
CC(=O)NC1C(O)CC(OC(CO)C(O)C2OC(OC(CO)C(O)C3OC(OC4C(O)C(CO)OC(OC5C(CO)OC(O)C(O)C5O)C4O)(C(=O)O)CC(O)C3NC(C)=O)(C(=O)O)CC(O)C2NC(C)=O)(C(=O)O)OC1C(O)C(O)CO (stereo not drawn) [GT3]	do not show any detectable binding	310 ± 150	–	–	–
CC(=O)N[C@H]1[C@H](O[C@@H]2[C@H](O[C@]3(C(=O)O)C[C@H](O)[C@@H](NC(C)=O)[C@H]([C@H](O)[C@@H](CO)O[C@]4(C(=O)O)C[C@H](O)[C@@H](NC(C)=O)[C@H]([C@H](O)[C@H](O)CO)O4)O3)[C@@H](O)[C@H](O[C@H]3[C@H](O)[C@@H](O)C(O)O[C@@H]3CO)O[C@@H]2CO)O[C@H](CO)[C@H](O)[C@@H]1O (stereo partly drawn) [GD2]	150 ± 60 M^–1	700 ± 140	–	–	–
CC(=O)N[C@H]1[C@H](O[C@@H]2[C@H](O)[C@@H](O)[C@H](O[C@H]3[C@H](O)[C@@H](O)C(O)O[C@@H]3CO)O[C@@H]2CO)O[C@H](CO)[C@H](O)[C@@H]1O[C@@H]1O[C@H](CO)[C@H](O)[C@H](O[C@]2(C(=O)O)C[C@H](O)[C@@H](NC(C)=O)[C@H]([C@H](O)[C@H](O)CO)O2)[C@H]1O (stereo partly drawn) [GM1b, GM1b ganglioside oligosaccharide (Neu5Aca2-3Galb1-3GalNAcb1-4Galb1-4Glc)]	–	–	2080	5560	–
CC(=O)N[C@H]1[C@H]([C@H](O)[C@H](O)CO)O[C@@](O[C@H](CO)[C@@H](O)[C@@H]2O[C@@](O[C@H]3[C@@H](O)[C@@H](CO)O[C@@H](O[C@H]4[C@H](O)[C@@H](O)C(O)O[C@@H]4CO)[C@@H]3O)(C(=O)O)C[C@H](O)[C@H]2NC(C)=O)(C(=O)O)C[C@@H]1O (stereo partly drawn) [GD3]	340 ± 60 M^–1	420 ± 140	–	–	–
CC(=O)N[C@H]1[C@H](O[C@@H]2[C@H](O[C@]3(C(=O)O)C[C@H](O)[C@@H](NC(C)=O)[C@H]([C@H](O)[C@H](O)CO)O3)[C@@H](O)[C@H](O[C@H]3[C@H](O)[C@@H](O)C(O)O[C@@H]3CO)O[C@@H]2CO)O[C@H](CO)[C@H](O)[C@@H]1O[C@@H]1O[C@H](CO)[C@H](O)[C@H](O[C@]2(C(=O)O)C[C@H](O)[C@@H](NC(C)=O)[C@H]([C@H](O)[C@@H](CO)O[C@]3(C(=O)O)C[C@H](O)[C@@H](NC(C)=O)[C@H]([C@H](O)[C@H](O)CO)O3)O2)[C@H]1O (stereo partly drawn) [GT1a]	do not show any detectable binding	210 ± 70	–	–	–
CC(=O)N[C@H]1[C@H](O[C@@H]2[C@H](O[C@]3(C(=O)O)C[C@H](O)[C@@H](NC(C)=O)[C@H]([C@H](O)[C@@H](CO)O[C@]4(C(=O)O)C[C@H](O)[C@@H](NC(C)=O)[C@H]([C@H](O)[C@H](O)CO)O4)O3)[C@@H](O)[C@H](O[C@H]3[C@H](O)[C@@H](O)C(O)O[C@@H]3CO)O[C@@H]2CO)O[C@H](CO)[C@H](O)[C@@H]1O (stereo partly drawn) [GD2, GD2 ganglioside oligosaccharide (GalNAcb1-4(Neu5Aca2-8Neu5Aca2-3)Galb1-4Glc)]	–	–	1430	6670	–
CC(=O)NC1C(O)CC(OC(CO)C(O)C2OC(OC(CO)C(O)C3OC(OC4C(O)C(CO)OC(OC5C(CO)OC(O)C(O)C5O)C4O)(C(=O)O)CC(O)C3NC(C)=O)(C(=O)O)CC(O)C2NC(C)=O)(C(=O)O)OC1C(O)C(O)CO (stereo not drawn) [GT3, GT3 ganglioside oligosaccharide (Neu5Aca2-8Neu5Aca2-8Neu5Aca2-3Galb1-4Glc)]	–	–	3230	–	–
CC(=O)NC1C(OC2C(CO)OC(OC3C(CO)OC(O)C(O)C3O)C(O)C2OC2(C(=O)O)CC(O)C(NC(C)=O)C(C(O)C(CO)OC3(C(=O)O)CC(O)C(NC(C)=O)C(C(O)C(CO)OC4(C(=O)O)CC(O)C(NC(C)=O)C(C(O)C(O)CO)O4)O3)O2)OC(CO)C(O)C1O (stereo not drawn) [GT2, GT2 ganglioside oligosaccharide (GalNAcb1-4(Neu5Aca2-8Neu5Aca2-8Neu5Aca2-3)Galb1-4Glc)]	–	–	4350	> 10000	–
CC(=O)NC1C(O)CC(OC2C(O)C(OC3C(CO)OC(O)C(O)C3O)OC(CO)C2OC2OC(CO)C(O)C(OC3OC(CO)C(O)C(O)C3OC3OC(C)C(O)C(O)C3O)C2NC(C)=O)(C(=O)O)OC1C(O)C(O)CO (stereo not drawn) [fucosyl-GM1, fucosyl-GM1 ganglioside oligosaccharide (Fuc-GM1; Fuca1-2Galb1-3GalNAcb1-4(Neu5Aca2-3)Galb1-4Glc)]	–	–	1670	2170	–
CC(=O)N[C@H]1[C@H](O[C@@H]2[C@H](O[C@]3(C(=O)O)C[C@H](O)[C@@H](NC(C)=O)[C@H]([C@H](O)[C@@H](CO)O[C@]4(C(=O)O)C[C@H](O)[C@@H](NC(C)=O)[C@H]([C@H](O)[C@H](O)CO)O4)O3)[C@@H](O)[C@H](O[C@H]3[C@H](O)[C@@H](O)C(O)O[C@@H]3CO)O[C@@H]2CO)O[C@H](CO)[C@H](O)[C@@H]1O[C@@H]1O[C@H](CO)[C@H](O)[C@H](O)[C@H]1O (stereo partly drawn) [GD1b]	do not show any detectable binding	340 ± 50	–	–	–
CC(=O)N[C@H]1[C@H](O[C@@H]2[C@H](O[C@]3(C(=O)O)C[C@H](O)[C@@H](NC(C)=O)[C@H]([C@H](O)[C@H](O)CO)O3)[C@@H](O)[C@H](O[C@H]3[C@H](O)[C@@H](O)C(O)O[C@@H]3CO)O[C@@H]2CO)O[C@H](CO)[C@H](O)[C@@H]1O (stereo partly drawn) [GM2]	360 ± 90 M^–1	700 ± 200	–	–	–
CC(=O)N[C@H]1[C@H](O[C@@H]2[C@H](O)[C@@H](O)[C@H](O[C@H]3[C@H](O)[C@@H](O)C(O)O[C@@H]3CO)O[C@@H]2CO)O[C@H](CO)[C@H](O)[C@@H]1O[C@@H]1O[C@H](CO)[C@H](O)[C@H](O[C@]2(C(=O)O)C[C@H](O)[C@@H](NC(C)=O)[C@H]([C@H](O)[C@H](O)CO)O2)[C@H]1O (stereo partly drawn) [GM1b]	180 ± 60 M^–1	480 ± 110	–	–	–
CC(=O)N[C@H]1[C@H](O[C@@H]2[C@H](O[C@]3(C(=O)O)C[C@H](O)[C@@H](NC(C)=O)[C@H]([C@H](O)[C@H](O)CO)O3)[C@@H](O)[C@H](O[C@H]3[C@H](O)[C@@H](O)C(O)O[C@@H]3CO)O[C@@H]2CO)O[C@H](CO)[C@H](O)[C@@H]1O[C@@H]1O[C@H](CO)[C@H](O)[C@H](O)[C@H]1O (stereo partly drawn) [GM1a]	350 ± 80 M^–1	400 ± 140	–	–	–
CC(=O)N[C@H]1[C@H](O[C@@H]2[C@H](O[C@]3(C(=O)O)C[C@H](O)[C@@H](NC(C)=O)[C@H]([C@H](O)[C@H](O)CO)O3)[C@@H](O)[C@H](O[C@H]3[C@H](O)[C@@H](O)C(O)O[C@@H]3CO)O[C@@H]2CO)O[C@H](CO)[C@H](O)[C@@H]1O[C@@H]1O[C@H](CO)[C@H](O)[C@H](O[C@]2(C(=O)O)C[C@H](O)[C@@H](NC(C)=O)[C@H]([C@H](O)[C@@H](CO)O[C@]3(C(=O)O)C[C@H](O)[C@@H](NC(C)=O)[C@H]([C@H](O)[C@H](O)CO)O3)O2)[C@H]1O (stereo partly drawn) [GT1a, GT1a ganglioside oligosaccharide (Neu5Aca2-8Neu5Aca2-3Galb1-3GalNAcb1-4(Neu5Aca2-3)Galb1-4Glc)]	–	–	–	–	210 ± 70
